Measured values from ChEMBL document CHEMBL1147571, “Synthesis and biological evaluation of benzamides and benzamidines: structural requirement of a pyrimidine ring for inhibition of EGFR tyrosine kinase” (Bioorg Med Chem Lett, 2004).

System: A-431
Experiment: Cytotoxic effect on A431 human epidermoid carcinoma cells
Assay type: functional, cell-based
Method in brief: (§1)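 A431 human epidermoid carcinoma cells exposed to compounds up to 1.0 mM and scored for cell growth inhibition. The IC50 is the compound concentration giving 50% growth inhibition. Where 50% inhibition was not reached at 1.0 mM, that is recorded instead of a value.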

SMILES	IC50
COc1cc(N)c(C(=N)Nc2cccc(Br)c2)cc1OC	300 µM
COc1cc2c(cc1OC)C(Nc1cccc(Cl)c1)=NC(C)(C)N2	200 µM
COc1cc(N)c(C(=O)Nc2cccc(Br)c2)cc1OC	340 µM
COc1cc2c(cc1OC)C(Nc1cccc(Br)c1)=NC(C)(C)N2	130 µM
COc1cccc(NC2=NC(C)(C)Nc3cc(OC)c(OC)cc32)c1	320 µM
COc1cccc(NC(=O)c2cc(OC)c(OC)cc2N)c1	200 µM
COc1cc(N)c(C(=O)Nc2cccc(C(F)(F)F)c2)cc1OC	470 µM
COc1cccc(NC(=N)c2cc(OC)c(OC)cc2N)c1	340 µM
COc1cc(N)c(C(=N)Nc2cccc(Cl)c2)cc1OC	460 µM
COc1cc(N)c(C(=N)Nc2ccc(F)c(Cl)c2)cc1OC	200 µM
COc1cc2c(cc1OC)C(Nc1ccc(F)c(Cl)c1)=NC(C)(C)N2	90 µM

System: A-431
Experiment: Cytotoxic effect on A431 human epidermoid carcinoma cells (No response to 1 mM)
Assay type: functional, cell-based
Method in brief: as §1

SMILES	IC50
COc1cc(N)c(C(=O)NC2CCCCC2)cc1OC	> 1000 µM
COc1cc(N)c(C(=O)Nc2ccccn2)cc1OC	> 1000 µM
COc1cc(N)c(C(=O)NC(C)c2ccccc2)cc1OC (configuration not stated)	> 1000 µM
COc1cc(N)c(C(=O)Nc2ccncc2)cc1OC	> 1000 µM
COc1cc(N)c(C(=O)Nc2cccnc2)cc1OC	> 1000 µM
COc1cc(N)c(C(=O)Nc2ccc(F)c(Cl)c2)cc1OC	> 1000 µM
